# From ChEMBL document CHEMBL5058577, “EUbOPEN Chemogenomics Library 2 (Multiplex)” (2022)
# Tested on: U2OS
# Assay: Multiplex assay against U2OS
# Type: toxicity, cell-based
# Conditions: human
# How it was run: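 On a CQ1 microscope at 37°C and 5% CO2, live cells were imaged after compound addition. They had been stained at seeding with Hoechst33342, BioTracker Green Microtubule Cytoskeleton Dye, MitoTracker Red and Annexin V Alexa Fluor 680. CellPathfinder machine-learning gating assigned cells to Hoechst high-intensity objects or normal cells, normal cells to healthy, pyknosed or fragmented nuclei, and pyknosed cells to mitotic or apoptotic. Tubulin, mitochondrial-mass and membrane-permeability phenotypes are per cents of healthy-nucleus cells.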
# [1] = 12 h, 1 µM, compound concentration 1 uM, replicate 1
# [2] = 12 h, 1 µM, compound concentration 1 uM, replicate 2
# [3] = 12 h, 10 µM, compound concentration 10 uM, replicate 1
# [4] = 12 h, 10 µM, compound concentration 10 uM, replicate 2
# [5] = 24 h, 1 µM, compound concentration 1 uM, replicate 1
# [6] = 24 h, 1 µM, compound concentration 1 uM, replicate 2
# [7] = 24 h, 10 µM, compound concentration 10 uM, replicate 1
# [8] = 24 h, 10 µM, compound concentration 10 uM, replicate 2
# [9] = 48 h, 1 µM, compound concentration 1 uM, replicate 1
# [10] = 48 h, 1 µM, compound concentration 1 uM, replicate 2
# [11] = 48 h, 10 µM, compound concentration 10 uM, replicate 1
# [12] = 48 h, 10 µM, compound concentration 10 uM, replicate 2
smiles,measurement,setting,value
CSCC[C@H](NC=O)C(=O)N[C@@H](CC(C)C)C(=O)N[C@@H](Cc1ccccc1)C(=O)O,Population Apoptotic (%),[1],73%
same,Population Fragmented Nuclei (%),[1],29%
same,Population Mitochondria Different-Phenotype (%),[1],4%
same,Population Mitotic Cells (%),[1],26%
same,Total Cell Count,[1],254
same,Population Apoptotic (%),[2],100%
same,Population Fragmented Nuclei (%),[2],17%
same,Population Healthy Nuclei (%),[2],75%
same,Population Mitochondria Different-Phenotype (%),[2],3%
same,Population Mitotic Cells (%),[2],0%
same,Total Cell Count,[2],135
same,Population Apoptotic (%),[3],69%
same,Population Fragmented Nuclei (%),[3],23%
same,Population Healthy Nuclei (%),[3],70%
same,Population Mitochondria Different-Phenotype (%),[3],1%
same,Population Mitotic Cells (%),[3],30%
same,Total Cell Count,[3],202
same,Population Apoptotic (%),[4],90%
same,Population Fragmented Nuclei (%),[4],16%
same,Population Healthy Nuclei (%),[4],74%
same,Population Membrane Permeable-Phenotype (%),[4],4%
same,Population Mitochondria Different-Phenotype (%),[4],2%
same,Total Cell Count,[4],123
same,Population Apoptotic (%),[5],91%
same,Population Fragmented Nuclei (%),[5],24%
same,Population Mitochondria Different-Phenotype (%),[5],3%
same,Population Mitotic Cells (%),[5],8%
same,Total Cell Count,[5],288
same,Population Apoptotic (%),[6],90%
same,Population Fragmented Nuclei (%),[6],17%
same,Population Healthy Nuclei (%),[6],75%
same,Population Mitochondria Different-Phenotype (%),[6],0%
same,Total Cell Count,[6],147
same,Population Apoptotic (%),[7],76%
same,Population Fragmented Nuclei (%),[7],23%
same,Population Healthy Nuclei (%),[7],68%
same,Population Mitochondria Different-Phenotype (%),[7],1%
same,Population Mitotic Cells (%),[7],23%
same,Total Cell Count,[7],247
same,Population Apoptotic (%),[8],100%
same,Population Fragmented Nuclei (%),[8],19%
same,Population Healthy Nuclei (%),[8],70%
same,Population Membrane Permeable-Phenotype (%),[8],8%
same,Population Mitochondria Different-Phenotype (%),[8],2%
same,Population Mitotic Cells (%),[8],0%
same,Total Cell Count,[8],147
same,Population Fragmented Nuclei (%),[9],16%
same,Population Healthy Nuclei (%),[9],75%
same,Population Membrane Permeable-Phenotype (%),[9],4%
same,Population Mitochondria Different-Phenotype (%),[9],3%
same,Population Mitotic Cells (%),[9],15%
same,Total Cell Count,[9],411
same,Population Fragmented Nuclei (%),[10],18%
same,Population Healthy Nuclei (%),[10],68%
same,Population Mitochondria Different-Phenotype (%),[10],1%
same,Population Mitotic Cells (%),[10],3%
same,Total Cell Count,[10],202
same,Population Apoptotic (%),[11],90%
same,Population Fragmented Nuclei (%),[11],20%
same,Population Healthy Nuclei (%),[11],70%
same,Population Membrane Permeable-Phenotype (%),[11],4%
same,Population Mitochondria Different-Phenotype (%),[11],2%
same,Population Mitotic Cells (%),[11],9%
same,Total Cell Count,[11],362
same,Population Apoptotic (%),[12],100%
same,Population Fragmented Nuclei (%),[12],53%
same,Population Healthy Nuclei (%),[12],25%
same,Population Membrane Permeable-Phenotype (%),[12],80%
same,Population Mitochondria Different-Phenotype (%),[12],50%
same,Population Mitotic Cells (%),[12],0%
same,Total Cell Count,[12],41
Cc1nc2ccc(Oc3ccc(F)cc3)cc2c(=O)n1C[C@H]1CCCN(C(C)C)C1.Cl,Population Apoptotic (%),[1],83%
same,Population Fragmented Nuclei (%),[1],25%
same,Population Healthy Nuclei (%),[1],64%
same,Population Hoechst High Intensity Objects (%),[1],3%
same,Population Membrane Permeable-Phenotype (%),[1],9%
same,Population Mitochondria Different-Phenotype (%),[1],3%
same,Population Mitotic Cells (%),[1],16%
same,Population Normal (%),[1],96%
same,Population Pyknosed Nuclei (%),[1],10%
same,Population Tubulin-Different-Phenotype (%),[1],7%
same,Total Cell Count,[1],244
same,Population Apoptotic (%),[2],60%
same,Population Fragmented Nuclei (%),[2],14%
same,Population Healthy Nuclei (%),[2],81%
same,Population Hoechst High Intensity Objects (%),[2],1%
same,Population Membrane Permeable-Phenotype (%),[2],17%
same,Population Mitochondria Different-Phenotype (%),[2],7%
same,Population Mitotic Cells (%),[2],40%
same,Population Normal (%),[2],98%
same,Population Pyknosed Nuclei (%),[2],4%
same,Population Tubulin-Different-Phenotype (%),[2],9%
same,Total Cell Count,[2],125
same,Population Apoptotic (%),[3],65%
same,Population Fragmented Nuclei (%),[3],25%
same,Population Healthy Nuclei (%),[3],59%
same,Population Hoechst High Intensity Objects (%),[3],3%
same,Population Membrane Permeable-Phenotype (%),[3],58%
same,Population Mitochondria Different-Phenotype (%),[3],61%
same,Population Mitotic Cells (%),[3],35%
same,Population Normal (%),[3],96%
same,Population Pyknosed Nuclei (%),[3],15%
same,Population Tubulin-Different-Phenotype (%),[3],63%
same,Total Cell Count,[3],268
same,Population Apoptotic (%),[4],78%
same,Population Fragmented Nuclei (%),[4],24%
same,Population Healthy Nuclei (%),[4],58%
same,Population Hoechst High Intensity Objects (%),[4],4%
same,Population Membrane Permeable-Phenotype (%),[4],25%
same,Population Mitochondria Different-Phenotype (%),[4],75%
same,Population Mitotic Cells (%),[4],21%
same,Population Normal (%),[4],95%
same,Population Pyknosed Nuclei (%),[4],17%
same,Population Tubulin-Different-Phenotype (%),[4],47%
same,Total Cell Count,[4],86
same,Population Apoptotic (%),[5],78%
same,Population Fragmented Nuclei (%),[5],23%
same,Population Healthy Nuclei (%),[5],65%
same,Population Hoechst High Intensity Objects (%),[5],4%
same,Population Membrane Permeable-Phenotype (%),[5],7%
same,Population Mitochondria Different-Phenotype (%),[5],5%
same,Population Mitotic Cells (%),[5],21%
same,Population Normal (%),[5],95%
same,Population Pyknosed Nuclei (%),[5],10%
same,Population Tubulin-Different-Phenotype (%),[5],4%
same,Total Cell Count,[5],276
same,Population Apoptotic (%),[6],80%
same,Population Fragmented Nuclei (%),[6],21%
same,Population Healthy Nuclei (%),[6],71%
same,Population Hoechst High Intensity Objects (%),[6],2%
same,Population Membrane Permeable-Phenotype (%),[6],11%
same,Population Mitochondria Different-Phenotype (%),[6],9%
same,Population Mitotic Cells (%),[6],20%
same,Population Normal (%),[6],97%
same,Population Pyknosed Nuclei (%),[6],6%
same,Population Tubulin-Different-Phenotype (%),[6],8%
same,Total Cell Count,[6],146
same,Population Apoptotic (%),[7],77%
same,Population Fragmented Nuclei (%),[7],25%
same,Population Healthy Nuclei (%),[7],57%
same,Population Hoechst High Intensity Objects (%),[7],4%
same,Population Membrane Permeable-Phenotype (%),[7],37%
same,Population Mitochondria Different-Phenotype (%),[7],63%
same,Population Mitotic Cells (%),[7],22%
same,Population Normal (%),[7],95%
same,Population Pyknosed Nuclei (%),[7],16%
same,Population Tubulin-Different-Phenotype (%),[7],47%
same,Total Cell Count,[7],297
same,Population Apoptotic (%),[8],76%
same,Population Fragmented Nuclei (%),[8],22%
same,Population Healthy Nuclei (%),[8],52%
same,Population Hoechst High Intensity Objects (%),[8],6%
same,Population Membrane Permeable-Phenotype (%),[8],22%
same,Population Mitochondria Different-Phenotype (%),[8],62%
same,Population Mitotic Cells (%),[8],23%
same,Population Normal (%),[8],93%
same,Population Pyknosed Nuclei (%),[8],24%
same,Population Tubulin-Different-Phenotype (%),[8],40%
same,Total Cell Count,[8],91
same,Population Apoptotic (%),[9],84%
same,Population Fragmented Nuclei (%),[9],19%
same,Population Healthy Nuclei (%),[9],69%
same,Population Hoechst High Intensity Objects (%),[9],1%
same,Population Membrane Permeable-Phenotype (%),[9],7%
same,Population Mitochondria Different-Phenotype (%),[9],5%
same,Population Mitotic Cells (%),[9],15%
same,Population Normal (%),[9],98%
same,Population Pyknosed Nuclei (%),[9],10%
same,Population Tubulin-Different-Phenotype (%),[9],4%
same,Total Cell Count,[9],371
same,Population Apoptotic (%),[10],93%
same,Population Healthy Nuclei (%),[10],72%
same,Population Hoechst High Intensity Objects (%),[10],0%
same,Population Mitotic Cells (%),[10],6%
same,Population Normal (%),[10],99%
same,Population Pyknosed Nuclei (%),[10],7%
same,Population Tubulin-Different-Phenotype (%),[10],6%
same,Total Cell Count,[10],213
same,Population Apoptotic (%),[11],77%
same,Population Fragmented Nuclei (%),[11],29%
same,Population Healthy Nuclei (%),[11],54%
same,Population Hoechst High Intensity Objects (%),[11],5%
same,Population Membrane Permeable-Phenotype (%),[11],29%
same,Population Mitochondria Different-Phenotype (%),[11],36%
same,Population Mitotic Cells (%),[11],22%
same,Population Normal (%),[11],94%
same,Population Pyknosed Nuclei (%),[11],16%
same,Population Tubulin-Different-Phenotype (%),[11],23%
same,Total Cell Count,[11],380
same,Population Apoptotic (%),[12],88%
same,Population Healthy Nuclei (%),[12],51%
same,Population Hoechst High Intensity Objects (%),[12],8%
same,Population Membrane Permeable-Phenotype (%),[12],27%
same,Population Mitochondria Different-Phenotype (%),[12],41%
same,Population Mitotic Cells (%),[12],11%
same,Population Normal (%),[12],91%
same,Population Pyknosed Nuclei (%),[12],19%
same,Population Tubulin-Different-Phenotype (%),[12],35%
same,Total Cell Count,[12],103
